Test results taken from ChEMBL document CHEMBL1137328, “5-pyrrolidinylsulfonyl isatins as a potential tool for the molecular imaging of caspases in apoptosis” (J Med Chem, 2006).
Activity calls are given as the source filed them. No cut-off for these calls is given here.

Key:
[1] = target: Caspase-8 (Homo sapiens, UniProt Q14790); assay: Inhibition of caspase 8
How it was run: (§1)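 Recombinant human caspase-1, -6 or -8 at 0.5 units per assay, preincubated 10 min at 37 °C with compound in DMSO at single doses from 5 pM to 500 µM. Fluorogenic AMC substrate then added at 10 µM final (caspase-1 Ac-YVAD-AMC, caspase-6 Ac-VEID-AMC, caspase-8 Ac-IETD-AMC) for a further 10 min. Read-out was AMC fluorescence. IC50 taken by nonlinear regression.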

[2] = target: T1, Caspase-1 (Homo sapiens, UniProt P29466); assay: Inhibition of caspase 1; how it was run: as §1
T1 sequence (P29466 whole entry): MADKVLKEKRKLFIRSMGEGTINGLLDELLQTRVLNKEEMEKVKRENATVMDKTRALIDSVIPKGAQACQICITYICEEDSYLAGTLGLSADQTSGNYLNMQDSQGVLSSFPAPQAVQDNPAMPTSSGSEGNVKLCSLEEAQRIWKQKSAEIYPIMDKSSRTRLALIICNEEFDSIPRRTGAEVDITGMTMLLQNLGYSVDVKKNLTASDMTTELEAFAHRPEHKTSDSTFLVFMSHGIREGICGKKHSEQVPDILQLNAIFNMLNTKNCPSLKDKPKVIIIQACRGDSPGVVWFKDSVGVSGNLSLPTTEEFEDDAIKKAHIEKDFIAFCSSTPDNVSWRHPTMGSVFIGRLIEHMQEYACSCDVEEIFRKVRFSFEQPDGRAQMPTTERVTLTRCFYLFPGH

[3] = target: T2, Caspase-3 (Homo sapiens, UniProt P42574); assay: Binding affinity to human caspase 3
T2 sequence (P42574 whole entry): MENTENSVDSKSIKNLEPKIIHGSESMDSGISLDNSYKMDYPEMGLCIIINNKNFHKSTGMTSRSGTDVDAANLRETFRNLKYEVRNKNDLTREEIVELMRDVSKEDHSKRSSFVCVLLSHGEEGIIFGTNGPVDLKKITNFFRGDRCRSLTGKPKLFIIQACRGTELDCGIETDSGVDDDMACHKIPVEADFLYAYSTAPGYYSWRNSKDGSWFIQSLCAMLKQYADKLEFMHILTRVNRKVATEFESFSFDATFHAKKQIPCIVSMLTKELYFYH
How it was run: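 Recombinant full-length human caspase-3 (1 unit/assay, 0.5 pM) preincubated 10 min at 37 °C with isatin in DMSO (single doses, 5 pM–500 µM) in 25 mM HEPES pH 7.5, 0.1% CHAPS, 50 mM KCl, 5 mM β-mercaptoethanol. Ac-DEVD-AMC (10 µM final) then added for 10 min. IC50 by nonlinear regression, converted to Ki = IC50/(1+[S]/KM). Mean of three assays.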

[4] = target: T2, Caspase-3; assay: Inhibition of caspase 3
How it was run: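 Recombinant human caspases (0.5 units/assay) preincubated 10 min at 37 °C with isatin in DMSO (single doses, 5 pM–500 µM). The buffer for all was 0.1% CHAPS, 100 mM NaCl, 2 mM EDTA, 10% sucrose, with 20 mM HEPES pH 7.4. Caspase-1 used 100 mM HEPES and β-mercaptoethanol, and caspase-7 used β-mercaptoethanol. AMC substrates at 10 µM for 10 min: YVAD (caspase-1), DEVD (caspase-3/-7), VEID (caspase-6), IETD (caspase-8). IC50 by nonlinear regression.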

[5] = target: T3, Caspase-6 (Homo sapiens, UniProt P55212); assay: Inhibition of caspase 6; how it was run: as §1
T3 sequence (P55212 whole entry): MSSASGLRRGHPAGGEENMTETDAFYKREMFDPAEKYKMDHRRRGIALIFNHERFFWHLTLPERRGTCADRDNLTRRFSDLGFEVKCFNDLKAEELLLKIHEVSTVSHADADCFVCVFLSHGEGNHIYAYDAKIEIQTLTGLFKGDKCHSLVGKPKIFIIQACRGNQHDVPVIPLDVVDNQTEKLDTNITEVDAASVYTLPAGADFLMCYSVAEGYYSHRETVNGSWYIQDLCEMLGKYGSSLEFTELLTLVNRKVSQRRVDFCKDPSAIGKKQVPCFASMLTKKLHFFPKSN

[6] = target: T4, Caspase-7 (Homo sapiens, UniProt P55210); assay: Inhibition of caspase 7
T4 sequence (P55210 whole entry): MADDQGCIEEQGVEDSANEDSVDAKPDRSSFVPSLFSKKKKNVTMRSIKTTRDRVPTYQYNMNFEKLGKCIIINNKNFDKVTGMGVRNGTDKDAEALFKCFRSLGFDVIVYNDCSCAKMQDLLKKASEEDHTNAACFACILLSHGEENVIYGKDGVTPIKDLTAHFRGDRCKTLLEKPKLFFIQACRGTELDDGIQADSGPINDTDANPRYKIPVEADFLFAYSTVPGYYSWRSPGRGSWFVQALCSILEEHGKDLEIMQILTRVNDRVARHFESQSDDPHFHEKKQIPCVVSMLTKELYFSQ
How it was run: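 Inhibitor in DMSO (final 5 pM–500 µM, single doses) preincubated 10 min, then Ac-DEVD-AMC (final 10 µM) reacted 10 min. Cleaved AMC quantified by fluorescence; IC50 by nonlinear regression.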

[7] = system: HUVEC; assay: Inhibition of caspase 3 processing in apoptotic HUVEC at 10 uM; format: functional, cell-based; conditions: Homo sapiens
How it was run: (§2)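 HUVEC grown on gelatin-coated dishes in RPMI-1640 with 15% calf serum, heparin and pituitary extract. Cells were preincubated 30 min with compound. Apoptosis was then induced by growth-factor withdrawal (RPMI-1640 alone), with compound present, for 8 h at 37 °C. Lysates (30 µg) were run on 15% SDS-PAGE Western blots for processed caspase-3 (p17/p12), caspase-8, caspase-9, cleaved PARP ([…]) and lamin A/C. Z-VAD-fmk served as full-inhibition control and β-actin as loading control.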

[8] = system: HUVEC; assay: Inhibition of caspase 9 processing in apoptotic HUVEC at 50 uM; format: functional, cell-based; conditions: Homo sapiens; how it was run: as §2
[9] = system: HUVEC; assay: Inhibition of caspase 8 processing in apoptotic HUVEC at 50 uM; format: functional, cell-based; conditions: Homo sapiens; how it was run: as §2
[10] = system: HUVEC; assay: Inhibition of lamin A/C cleavage in apoptotic HUVEC at 50 uM; format: functional, cell-based; conditions: Homo sapiens; how it was run: as §2
[11] = system: HUVEC; assay: Inhibition of PARP cleavage in apoptotic HUVEC at 50 uM; format: functional, cell-based; conditions: Homo sapiens; how it was run: as §2
[12] = system: HUVEC; assay: Inhibition of caspase 9 processing in apoptotic HUVEC at 100 uM; format: functional, cell-based; conditions: Homo sapiens; how it was run: as §2
[13] = system: HUVEC; assay: Inhibition of caspase 8 processing in apoptotic HUVEC at 100 uM; format: functional, cell-based; conditions: Homo sapiens; how it was run: as §2

Sequence of Caspase-8 (Q14790 217-374 limits assumed): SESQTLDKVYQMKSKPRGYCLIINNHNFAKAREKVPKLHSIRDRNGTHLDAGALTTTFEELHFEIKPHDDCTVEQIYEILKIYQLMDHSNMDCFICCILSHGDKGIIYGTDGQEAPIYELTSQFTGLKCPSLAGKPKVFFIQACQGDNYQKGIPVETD
Sequence of Caspase-8 (Q14790 385-479 limits assumed): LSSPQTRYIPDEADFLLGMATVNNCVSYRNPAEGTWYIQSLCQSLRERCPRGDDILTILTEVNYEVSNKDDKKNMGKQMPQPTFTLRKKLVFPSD

SMILES: CC(C)(C)[Si](C)(C)Oc1ccc(CN2C(=O)C(=O)c3cc(S(=O)(=O)N4CCC[C@H]4COc4ccccc4)ccc32)cc1
- IC50 [1]: > 500000 nM
- IC50 [2]: > 500000 nM
- Ki [3]: 9.8 nM
- IC50 [4]: 20 nM
- IC50 [5]: > 500000 nM
- IC50 [6]: 366 nM

SMILES: O=C1C(=O)N(Cc2ccc(I)cc2)c2ccc(S(=O)(=O)N3CCC[C@H]3COc3ccccc3)cc21
- IC50 [1]: > 500000 nM
- IC50 [2]: > 500000 nM
- IC50 [5]: > 500000 nM
- IC50 [6]: 18.6 nM

SMILES: O=C1Nc2ccc(S(=O)(=O)N3CCC[C@H]3COc3ccccc3)cc2C1=O
- IC50 [1]: > 500000 nM
- IC50 [2]: > 10000 nM
- Ki [3]: 8.3 nM
- IC50 [4]: 16.9 nM
- IC50 [5]: > 500000 nM
- IC50 [6]: 294 nM

SMILES: COC[C@@H]1CCCN1S(=O)(=O)c1ccc2c(c1)C(=O)C(=O)N2C
- IC50 [1]: > 500000 nM
- IC50 [2]: > 25000 nM
- Activity [7]: Active
- Ki [3]: 1.2 nM
- IC50 [4]: 2.4 nM
- IC50 [5]: > 500000 nM
- Activity [8]: Active
- Activity [9]: Active
- Activity [10]: Active
- Activity [11]: Active
- Activity [12]: Active
- IC50 [6]: 304 nM
- Activity [13]: Active

SMILES: COC[C@@H]1CCCN1S(=O)(=O)c1ccc2c(c1)C(=O)C(=O)N2Cc1ccc(I)cc1
- IC50 [1]: > 500000 nM
- IC50 [2]: > 10000 nM
- Activity [7]: Active
- Ki [3]: 5.9 nM
- IC50 [4]: 12 nM
- IC50 [5]: > 500000 nM
- IC50 [6]: 1.8 nM

SMILES: COC[C@@H]1CCCN1S(=O)(=O)c1ccc2c(c1)C(=O)C(=O)N2
- IC50 [1]: > 500000 nM
- IC50 [2]: > 15000 nM
- Ki [3]: 41.8 nM
- IC50 [4]: 84.9 nM
- IC50 [5]: > 500000 nM
- IC50 [6]: 1290 nM

SMILES: COC[C@@H]1CCCN1S(=O)(=O)c1ccc2c(c1)C(=O)C(=O)N2Cc1ccc(OC)cc1
- IC50 [1]: > 500000 nM
- IC50 [2]: > 10000 nM
- Activity [7]: Active
- IC50 [4]: 18.4 nM
- IC50 [5]: > 500000 nM
- Activity [8]: Active
- Activity [9]: Active
- Activity [10]: Active
- Activity [11]: Active
- Activity [12]: Active
- IC50 [6]: 4 nM
- Activity [13]: Active

SMILES: Cc1ccc(S(=O)(=O)OCCOc2ccc(CN3C(=O)C(=O)c4cc(S(=O)(=O)N5CCC[C@H]5COc5ccccc5)ccc43)cc2)cc1
- IC50 [1]: > 500000 nM
- IC50 [2]: > 500000 nM
- Ki [3]: 8.6 nM
- IC50 [4]: 17.5 nM
- IC50 [5]: > 500000 nM
- IC50 [6]: 50.9 nM

SMILES: COC[C@@H]1CCCN1S(=O)(=O)c1ccc2c(c1)C(=O)C(=O)N2Cc1ccc(O)cc1
- IC50 [1]: > 500000 nM
- IC50 [2]: > 60000 nM
- Ki [3]: 23.5 nM
- IC50 [4]: 47.8 nM
- IC50 [5]: > 500000 nM
- IC50 [6]: 32.3 nM

SMILES: COC[C@@H]1CCCN1S(=O)(=O)c1ccc2c(c1)C(=O)C(=O)N2Cc1ccc(O[Si](C)(C)C(C)(C)C)cc1
- IC50 [1]: > 500000 nM
- IC50 [2]: > 7000 nM
- Ki [3]: 1.9 nM
- IC50 [4]: 3.8 nM
- IC50 [5]: > 500000 nM
- IC50 [6]: 69.8 nM

SMILES: COC[C@@H]1CCCN1S(=O)(=O)c1ccc2c(c1)C(=O)C(=O)N2Cc1ccc(OCCBr)cc1
- IC50 [1]: > 500000 nM
- IC50 [2]: > 15000 nM
- Ki [3]: 8 nM
- IC50 [4]: 16.3 nM
- IC50 [5]: > 500000 nM
- IC50 [6]: 25.7 nM

SMILES: COC[C@@H]1CCCN1S(=O)(=O)c1ccc2c(c1)C(=O)C(=O)N2Cc1ccc(OCCOS(=O)(=O)c2ccc(C)cc2)cc1
- IC50 [1]: > 500000 nM
- IC50 [2]: > 500000 nM
- Ki [3]: 0.8 nM
- IC50 [4]: 1.7 nM
- IC50 [5]: > 500000 nM
- IC50 [6]: 13.8 nM

SMILES: O=C1C(=O)N(Cc2ccc(O)cc2)c2ccc(S(=O)(=O)N3CCC[C@H]3COc3ccccc3)cc21
- IC50 [1]: > 500000 nM
- IC50 [2]: > 25000 nM
- Ki [3]: 4 nM
- IC50 [4]: 8.2 nM
- IC50 [5]: > 500000 nM
- IC50 [6]: 52.7 nM

SMILES: O=C1C(=O)N(Cc2ccc(OCCBr)cc2)c2ccc(S(=O)(=O)N3CCC[C@H]3COc3ccccc3)cc21
- IC50 [1]: > 500000 nM
- IC50 [2]: > 500000 nM
- Ki [3]: 12.6 nM
- IC50 [4]: 25.6 nM
- IC50 [5]: > 500000 nM
- IC50 [6]: 42 nM

SMILES: COc1ccc(CN2C(=O)C(=O)c3cc(S(=O)(=O)N4CCC[C@H]4COc4ccccc4)ccc32)cc1
- IC50 [1]: > 500000 nM
- IC50 [2]: > 500000 nM
- Ki [3]: 4.8 nM
- IC50 [4]: 9.7 nM
- IC50 [5]: > 500000 nM
- IC50 [6]: 31.2 nM

SMILES: O=C1C(=O)N(Cc2ccc(OCCF)cc2)c2ccc(S(=O)(=O)N3CCC[C@H]3COc3ccccc3)cc21
- IC50 [1]: > 500000 nM
- IC50 [2]: > 500000 nM
- Ki [3]: 0.2 nM
- IC50 [4]: 0.3 nM
- IC50 [5]: > 500000 nM
